Measured values from ChEMBL document CHEMBL3098014 (Bioorg Med Chem, 2014).

How the values were obtained:
[1] = biological target: Sodium-dependent serotonin transporter (Rattus norvegicus, UniProt P31652); experiment: Displacement of [3H]5-HT from rat cerebral cortex SERT after 10 mins; format: tissue-based
Method in brief: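 Rat cerebral cortex tissue. Inhibition of [3H]5-HT (27.9 Ci/mmol) uptake, accumulation measured over 10 min. Drug stocks included an added 0.01% (w/v) BSA. Five or more triplicate concentrations bracketing the IC50, converted to Ki by Cheng-Prusoff. Mean ± SEM from three to eight independent experiments.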

Transporter = Transporter (Rattus norvegicus, UniProt Q63380); experiment: Displacement of [3H]-dopamine from rat cerebral cortex NET after 7 mins; format: tissue-based
[2] = biological target: Sodium-dependent dopamine transporter (Rattus norvegicus, UniProt P23977); experiment: Displacement of [3H]-dopamine from rat striatum DAT after 5 mins
Method in brief: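 Uptake inhibition in rat striatal tissue: [3H]dopamine (45.0 Ci/mmol) accumulation measured over 5 min. Drug stocks contained an extra 0.01% (w/v) BSA. At least five concentrations, each in triplicate, spaced evenly around the IC50. IC50 converted to Ki via Cheng-Prusoff. Average ± SEM of three to eight independent experiments.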

Sequence of Transporter (Q63380 whole entry): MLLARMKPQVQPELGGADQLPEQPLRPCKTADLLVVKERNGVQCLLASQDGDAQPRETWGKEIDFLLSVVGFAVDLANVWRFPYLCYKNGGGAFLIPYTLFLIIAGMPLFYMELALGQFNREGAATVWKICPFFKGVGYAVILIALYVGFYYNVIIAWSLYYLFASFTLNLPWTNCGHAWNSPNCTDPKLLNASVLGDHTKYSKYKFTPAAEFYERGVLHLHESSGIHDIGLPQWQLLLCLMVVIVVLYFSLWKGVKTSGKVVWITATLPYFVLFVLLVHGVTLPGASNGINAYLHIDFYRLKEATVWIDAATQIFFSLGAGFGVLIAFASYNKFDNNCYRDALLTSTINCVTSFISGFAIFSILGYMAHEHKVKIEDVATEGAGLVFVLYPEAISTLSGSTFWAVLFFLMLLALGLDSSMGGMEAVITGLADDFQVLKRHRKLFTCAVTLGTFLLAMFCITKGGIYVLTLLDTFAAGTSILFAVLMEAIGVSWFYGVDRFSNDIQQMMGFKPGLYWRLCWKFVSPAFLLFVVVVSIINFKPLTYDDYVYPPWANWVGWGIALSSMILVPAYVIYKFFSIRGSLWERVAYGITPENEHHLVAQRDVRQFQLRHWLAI
Sequence of Sodium-dependent serotonin transporter (P31652 whole entry): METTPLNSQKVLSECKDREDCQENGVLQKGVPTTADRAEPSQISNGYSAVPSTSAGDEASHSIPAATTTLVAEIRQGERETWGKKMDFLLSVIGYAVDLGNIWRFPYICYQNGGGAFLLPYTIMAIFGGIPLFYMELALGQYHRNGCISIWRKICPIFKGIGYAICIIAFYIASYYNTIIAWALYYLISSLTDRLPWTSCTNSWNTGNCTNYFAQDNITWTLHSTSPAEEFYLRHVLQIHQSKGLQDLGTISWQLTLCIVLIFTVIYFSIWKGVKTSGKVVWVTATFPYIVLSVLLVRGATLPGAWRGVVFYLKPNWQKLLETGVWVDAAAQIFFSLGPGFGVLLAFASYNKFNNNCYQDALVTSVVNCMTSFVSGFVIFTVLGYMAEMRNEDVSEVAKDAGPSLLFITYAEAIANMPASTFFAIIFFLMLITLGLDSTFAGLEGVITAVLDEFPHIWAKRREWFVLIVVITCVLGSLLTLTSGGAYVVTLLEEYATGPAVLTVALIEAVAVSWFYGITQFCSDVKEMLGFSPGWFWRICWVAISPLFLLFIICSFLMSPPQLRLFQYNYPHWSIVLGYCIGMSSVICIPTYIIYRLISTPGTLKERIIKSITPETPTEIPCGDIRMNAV
Sequence of Sodium-dependent dopamine transporter (P23977 whole entry): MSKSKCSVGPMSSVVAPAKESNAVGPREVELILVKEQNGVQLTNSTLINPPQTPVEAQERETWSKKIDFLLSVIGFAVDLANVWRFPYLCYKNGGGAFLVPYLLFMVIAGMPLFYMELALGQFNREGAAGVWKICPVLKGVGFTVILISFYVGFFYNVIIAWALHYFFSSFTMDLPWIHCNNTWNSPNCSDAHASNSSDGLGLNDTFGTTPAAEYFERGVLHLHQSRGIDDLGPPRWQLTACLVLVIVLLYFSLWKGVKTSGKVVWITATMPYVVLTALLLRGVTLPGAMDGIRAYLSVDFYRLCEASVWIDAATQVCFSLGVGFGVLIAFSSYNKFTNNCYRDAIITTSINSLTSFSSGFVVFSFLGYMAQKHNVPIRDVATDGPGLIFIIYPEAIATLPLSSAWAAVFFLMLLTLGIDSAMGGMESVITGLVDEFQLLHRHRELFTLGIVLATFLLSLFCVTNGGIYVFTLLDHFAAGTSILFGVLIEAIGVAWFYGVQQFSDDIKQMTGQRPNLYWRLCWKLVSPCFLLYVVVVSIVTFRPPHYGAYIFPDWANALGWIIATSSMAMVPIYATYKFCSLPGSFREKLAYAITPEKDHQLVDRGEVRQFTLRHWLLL

Ki [1] | Ki (Transporter) | Ki [2] | Structure (SMILES)
58.4 nM | 4.2 nM | 38.4 nM | Oc1ccc(CN[C@@H]2CO[C@H](C(c3ccc(F)cc3)c3ccc(F)cc3)C[C@H]2O)cc1
2500 nM | 240 nM | – | Oc1ccc(CN[C@H]2CC[C@@H](Cc3ccccc3)OC2)cc1
358 nM | 198 nM | 266 nM | COc1ccc(CCN[C@@H]2CO[C@H](C(c3ccccc3)c3ccccc3)C2)cc1
2050 nM | 427 nM | 642 nM | c1ccc(CCN[C@@H]2CO[C@H](C(c3ccccc3)c3ccccc3)C2)cc1
1150 nM | 1510 nM | 943 nM | Oc1ccc(CN[C@@H]2CO[C@H](C(c3ccccc3)c3ccccc3)C2)cc1
473 nM | 37.7 nM | 45.7 nM | Oc1ccc(CN[C@H]2CC[C@@H](CCC(c3ccccc3)c3ccccc3)OC2)cc1
150 nM | 165 nM | 260 nM | Oc1ccc(CCN[C@@H]2CO[C@H](C(c3ccccc3)c3ccccc3)C2)cc1
408 nM | 975 nM | 3690 nM | Oc1ccc(CN[C@H]2CO[C@H](C(c3ccccc3)c3ccccc3)C2)cc1
346 nM | 181 nM | 245 nM | Oc1ccc(CN[C@H]2CC[C@@H](CC(c3ccccc3)c3ccccc3)OC2)cc1
844 nM | 739 nM | 454 nM | c1ccc(CCN[C@H]2CO[C@H](C(c3ccccc3)c3ccccc3)C2)cc1
1350 nM | 196 nM | 586 nM | Fc1ccc(CCN[C@@H]2CO[C@H](C(c3ccccc3)c3ccccc3)C2)cc1

Structure (SMILES) | Ki [1] | Ki (Transporter) | Ki [2]
Fc1ccc(C(c2ccc(F)cc2)[C@@H]2CC[C@H](NCc3ccc4c(c3)CCO4)CO2)cc1 | 3 nM | 6.1 nM | 11.2 nM
Nc1ccc(CN[C@H]2CC[C@@H](C(c3ccccc3)c3ccccc3)OC2)cc1 | – | 12.6 nM | –
Nc1ccc(CN[C@H]2CC[C@@H](C(c3ccc(F)cc3)c3ccc(F)cc3)OC2)cc1 | 69.1 nM | 8.4 nM | 32.5 nM
